# Key:
# [1] = Apparent oral clearance in HIV-negative human serum at 300 mg, po administered every 12 hrs coadministered with 600 mg of rifampin every 24 hrs; format: ADME, organism-based
# Summary of the method: (§1)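 Healthy HIV-negative volunteers, open-label sequential periods at steady state. […] Plasma (EDTA) drawn predose and 1–12 h (plus 24 h) on last day of period. Atazanavir measured by HPLC-UV 212 nm, linear 25–20,000 ng/ml. Noncompartmental analysis; AUC24 taken as doubled AUC12.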
# Homo sapiens [2] = experiment: Toxicity in HIV-negative human assessed as bilirubin level at 300 mg, po administered every 12 hrs; format: organism-based; details: in vivo
# Summary of the method: (§2)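 Serum bilirubin measured at commercial laboratories as a safety test during steady-state dosing periods in healthy HIV-negative volunteers.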
# [3] = Cmax in HIV-negative human at 400 mg, po administered every 12 hrs coadministered with 600 mg of rifampin every 24 hrs; format: ADME, organism-based; set-up: dose 400 mg, route oral; details: in vivo; summary of the method: as §1
# [4] = Cmax in HIV-negative human at 300 mg, po administered every 12 hrs coadministered with 600 mg of rifampin every 24 hrs; format: ADME, organism-based; set-up: dose 300 mg, route oral; details: in vivo; summary of the method: as §1
# [5] = AUC (24 hrs) in HIV-negative human at 400 mg, po administered every 12 hrs coadministered with 600 mg of rifampin every 24 hrs; format: ADME, organism-based; set-up: dose 400 mg, time < 24 hr, route oral; details: plasma; summary of the method: as §1
# [6] = AUC (12 hrs) in HIV-negative human at 300 mg, po administered every 12 hrs; format: ADME, organism-based; set-up: time < 12 hr, dose 300 mg, route oral; details: plasma; summary of the method: as §1
# [7] = Apparent oral clearance in HIV-negative human serum at 300 mg, po administered every 12 hrs coadministered with […] every 24 hrs; format: ADME, organism-based
# [8] = Drug level in HIV-negative human serum at 300 mg, po administered every 12 hrs measured at 12 hrs; format: ADME, organism-based
# Summary of the method: (§3)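 Steady-state atazanavir level 12 h after morning dose, sampled before the evening dose and read directly from observed data. […] Plasma measured by HPLC-UV at 212 nm after tert-butyl methyl ether extraction. Linear range 25–20,000 ng/ml.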
# Homo sapiens [9] = experiment: Terminal apparent distribution volume in HIV-negative human serum at 400 mg, po administered every 12 hrs coadministered with 600 mg of rifampin every 24 hrs; format: ADME, organism-based; details: in vivo; summary of the method: as §1
# Homo sapiens [10] = experiment: Toxicity in human with two gilbert's genotype homozygotes assessed as bilirubin level at 300 mg, po administered every 12 hrs; format: organism-based; details: in vivo
# Homo sapiens [11] = experiment: Toxicity in HIV-negative human assessed as hemoglobin level at 400 mg, po administered every 12 hrs coadministered with 600 mg of rifampin every 24 hrs; details: in vivo
# Homo sapiens [12] = experiment: Terminal apparent distribution volume in HIV-negative human serum at 300 mg, po administered every 12 hrs coadministered with 600 mg of rifampin every 24 hrs; format: ADME, organism-based; details: in vivo; summary of the method: as §1
# Homo sapiens [13] = experiment: Toxicity in HIV-negative human assessed as alanine aminotransferase levels at 400 mg, po administered every 12 hrs coadministered with 600 mg of rifampin every 24 hrs; details: in vivo
# Homo sapiens [14] = experiment: Terminal apparent distribution volume in HIV-negative human serum at 300 mg, po administered every 12 hrs; format: ADME, organism-based; details: in vivo; summary of the method: as §1
# [15] = Cmax in HIV-negative human at 400 mg administered every 24 hrs; format: ADME, organism-based; set-up: dose 400 mg; details: in vivo
# [16] = Tmax in HIV-negative human at 400 mg, po administered every 12 hrs coadministered with 600 mg of rifampin every 24 hrs; format: ADME, organism-based; details: in vivo; summary of the method: as §1
# Homo sapiens [17] = experiment: Toxicity in HIV-negative human assessed as creatinine levels at 300 mg, po administered every 12 hrs administered every 12 hrs coadministered with 600 mg of rifampin every 24 hrs; format: organism-based; details: in vivo
# Homo sapiens [18] = experiment: Toxicity in gilbert's genotype lacking human assessed as bilirubin level at 300 mg, po administered every 12 hrs; format: organism-based; details: in vivo
# [19] = Tmax in HIV-negative human at 300 mg, po administered every 12 hrs; format: ADME, organism-based; details: in vivo; summary of the method: as §1
# [20] = Half life in HIV-negative human at 300 mg, po administered every 12 hrs; format: ADME, organism-based; details: in vivo; summary of the method: as §1
# Homo sapiens [21] = experiment: Toxicity in HIV-negative human assessed as alanine aminotransferase levels at 300 mg, po administered every 12 hrs; format: organism-based; details: in vivo
# [22] = Drug level in HIV-negative human serum at 400 mg, po administered every 12 hrs coadministered with 600 mg of rifampin every 24 hrs measured at 12 hrs; format: ADME, organism-based; summary of the method: as §3
# Homo sapiens [23] = experiment: Toxicity in HIV-negative human assessed as hemoglobin level at 300 mg, po administered every 12 hrs administered every 12 hrs coadministered with 600 mg of rifampin every 24 hrs; format: organism-based; details: in vivo
# [24] = Cmax in HIV-negative human at 300 mg, po administered every 12 hrs; format: ADME, organism-based; set-up: dose 300 mg, route oral; details: in vivo; summary of the method: as §1
# [25] = AUC (12 hrs) in HIV-negative human at 400 mg, po administered every 12 hrs coadministered with 600 mg of rifampin every 24 hrs; format: ADME, organism-based; set-up: dose 400 mg, time < 12 hr, route oral; details: plasma; summary of the method: as §1
# [26] = Half life in HIV-negative human at 400 mg, po administered every 12 hrs coadministered with 600 mg of rifampin every 24 hrs; format: ADME, organism-based; details: in vivo; summary of the method: as §1
# [27] = AUC (24 hrs) in HIV-negative human at 300 mg, po administered every 12 hrs coadministered with 600 mg of rifampin every 24 hrs; format: ADME, organism-based; set-up: dose 300 mg, time < 24 hr, route oral; details: plasma; summary of the method: as §1
# Homo sapiens [28] = experiment: Toxicity in HIV-negative human assessed as alanine aminotransferase levels at 300 mg, po administered every 12 hrs administered every 12 hrs coadministered with 600 mg of rifampin every 24 hrs; format: organism-based; details: in vivo
# [29] = Cmax in HIV-negative human at 300 mg coadministered with 100 mg of ritonavir every 24 hrs; format: ADME, organism-based; set-up: dose 300 mg; details: in vivo
# [30] = Half life in HIV-negative human at 300 mg, po administered every 12 hrs coadministered with 600 mg of rifampin every 24 hrs; format: ADME, organism-based; details: in vivo; summary of the method: as §1
# [31] = AUC (12 hrs) in HIV-negative human at 300 mg, po administered every 12 hrs coadministered with 600 mg of rifampin every 24 hrs; format: ADME, organism-based; set-up: dose 300 mg, time < 12 hr, route oral; details: plasma; summary of the method: as §1
# Homo sapiens [32] = experiment: Toxicity in human with six gilbert's genotype heterozygotes assessed as bilirubin level at 300 mg, po administered every 12 hrs; format: organism-based; details: in vivo
# [33] = AUC (24 hrs) in HIV-negative human at 300 mg, po administered every 12 hrs; format: ADME, organism-based; set-up: dose 300 mg, time < 24 hr, route oral; details: plasma; summary of the method: as §1
# [34] = Drug level in HIV-negative human serum at 300 mg, po administered every 12 hrs coadministered with 600 mg of rifampin every 24 hrs measured at 12 hrs; format: ADME, organism-based; summary of the method: as §3
# Homo sapiens [35] = experiment: Toxicity in HIV-negative human assessed as bilirubin level at 300 mg, po administered every 12 hrs administered every 12 hrs coadministered with 600 mg of rifampin every 24 hrs; format: organism-based; details: in vivo; summary of the method: as §2
# Homo sapiens [36] = experiment: Toxicity in HIV-negative human assessed as bilirubin level at 400 mg, po administered every 12 hrs coadministered with 600 mg of rifampin every 24 hrs; details: in vivo
# Homo sapiens [37] = species: Homo sapiens; experiment: Toxicity in HIV-negative human assessed as grade 3 fatigue; format: organism-based; details: in vivo
# [38] = Tmax in HIV-negative human at 300 mg, po administered every 12 hrs coadministered with 600 mg of rifampin every 24 hrs; format: ADME, organism-based; details: in vivo; summary of the method: as §1
# [39] = AUC (24hrs) in HIV-negative human at 400 mg administered every 24 hrs; format: ADME, organism-based; details: plasma
# Homo sapiens [40] = experiment: Toxicity in HIV-negative human assessed as creatinine levels at 300 mg, po administered every 12 hrs; format: organism-based; details: in vivo
# Homo sapiens [41] = experiment: Toxicity in HIV-negative human assessed as hemoglobin level at 300 mg, po administered every 12 hrs; format: organism-based; details: in vivo
# Homo sapiens [42] = experiment: Toxicity in HIV-negative human assessed as creatinine levels at 400 mg, po administered every 12 hrs coadministered with 600 mg of rifampin every 24 hrs; details: in vivo
# [43] = Apparent oral clearance in HIV-negative human serum at 300 mg, po administered every 12 hrs; format: ADME, organism-based; summary of the method: as §1
# [44] = AUC (24 hrs) in HIV-negative human at 300 mg coadministered with 100 mg of ritonavir every 24 hrs; format: ADME, organism-based; set-up: dose 300 mg, time < 24 hr; details: plasma
structure (smiles),measurement,setting,value
COC(=O)N[C@H](C(=O)N[C@@H](Cc1ccccc1)[C@@H](O)CN(Cc1ccc(-c2ccccn2)cc1)NC(=O)[C@@H](NC(=O)OC)C(C)(C)C)C(C)(C)C [ATAZANAVIR],CL/F,[1],1390 mL/min
same,Activity,Homo sapiens [2],Toxic
same,Cmax,[3],2360 ng/mL
same,Cmax,[4],1430 ng/mL
same,AUC at 24 h,[5],19600 ng·h/mL
same,AUC at 12 h,[6],23800 ng·h/mL
same,CL/F,[7],808 mL/min
same,concentration at 12 h,[8],811 ng/mL
same,Vbeta,Homo sapiens [9],171 L
same,Activity,Homo sapiens [10],5 mg/dL
same,Activity,Homo sapiens [11],Non-toxic
same,Vbeta,Homo sapiens [12],252 L
same,Activity,Homo sapiens [13],Non-toxic
same,Vbeta,Homo sapiens [14],78 L
same,Cmax,[15],5200 ng/mL
same,Tmax,[16],2.9 h
same,Activity,Homo sapiens [17],Non-toxic
same,Activity,Homo sapiens [18],2.6 mg/dL
same,Tmax,[19],3.2 h
same,half-life,[20],5.1 h
same,Activity,Homo sapiens [21],Non-toxic
same,concentration at 12 h,[22],113 ng/mL
same,Activity,Homo sapiens [23],Non-toxic
same,Cmax,[24],3910 ng/mL
same,AUC at 12 h,[25],9800 ng·h/mL
same,half-life,[26],2.4 h
same,AUC at 24 h,[27],10300 ng·h/mL
same,Activity,Homo sapiens [28],Non-toxic
same,Cmax,[29],6130 ng/mL
same,half-life,[30],2.2 h
same,AUC at 12 h,[31],5100 ng·h/mL
same,Activity,Homo sapiens [32],4.1 mg/dL
same,AUC at 24 h,[33],47600 ng·h/mL
same,concentration at 12 h,[34],44 ng/mL
same,Activity,Homo sapiens [35],Non-toxic
same,Activity,Homo sapiens [36],Non-toxic
same,Activity,Homo sapiens [37],7%
same,Tmax,[38],2.7 h
same,AUC at 24 h,[39],29300 ng·h/mL
same,Activity,Homo sapiens [40],Non-toxic
same,Activity,Homo sapiens [41],Non-toxic
same,Activity,Homo sapiens [42],Non-toxic
same,CL/F,[43],202 mL/min
same,AUC at 24 h,[44],61400 ng·h/mL
